STAT3 act: increases IL-6 driven STAT3 reporter signal; U3A cells, IL-6 STAT3-luciferase reporter, luminescence; 100% = signal with IL-6 EC80 alone; activation (% of control), % at 5.6 µM; 190,000 tested, 0.91% active;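 active = activation above the screen-wide mean of compound activation plus 3 SD, cut at about 130% in these data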;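 note: 0% = background luminescence of wells with medium and substrate only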
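Material: human STAT1-deficient U3A cells with stable STAT3-luciferase reporter / Probe or stimulus: IL-6 stimulus at 33 ng/mL final / Schedule: 1 h compound pre-exposure, 6 h IL-6 stimulation, 37 °C / Technique: luminescence / Read-out basis: percent of IL-6-only median luminescence / Control set: IL-6-only high control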
AHR act: human AHR activation | AHR-responsive luciferase reporter cells, luminescence | activation, % at 5 µM | 320,000 tested, 2.5% active | P35869; in the data active = activation above about 47%;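 note: 0% = vehicle wells and 100% = reference agonist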
Target sequence (P35869 whole entry, looked up): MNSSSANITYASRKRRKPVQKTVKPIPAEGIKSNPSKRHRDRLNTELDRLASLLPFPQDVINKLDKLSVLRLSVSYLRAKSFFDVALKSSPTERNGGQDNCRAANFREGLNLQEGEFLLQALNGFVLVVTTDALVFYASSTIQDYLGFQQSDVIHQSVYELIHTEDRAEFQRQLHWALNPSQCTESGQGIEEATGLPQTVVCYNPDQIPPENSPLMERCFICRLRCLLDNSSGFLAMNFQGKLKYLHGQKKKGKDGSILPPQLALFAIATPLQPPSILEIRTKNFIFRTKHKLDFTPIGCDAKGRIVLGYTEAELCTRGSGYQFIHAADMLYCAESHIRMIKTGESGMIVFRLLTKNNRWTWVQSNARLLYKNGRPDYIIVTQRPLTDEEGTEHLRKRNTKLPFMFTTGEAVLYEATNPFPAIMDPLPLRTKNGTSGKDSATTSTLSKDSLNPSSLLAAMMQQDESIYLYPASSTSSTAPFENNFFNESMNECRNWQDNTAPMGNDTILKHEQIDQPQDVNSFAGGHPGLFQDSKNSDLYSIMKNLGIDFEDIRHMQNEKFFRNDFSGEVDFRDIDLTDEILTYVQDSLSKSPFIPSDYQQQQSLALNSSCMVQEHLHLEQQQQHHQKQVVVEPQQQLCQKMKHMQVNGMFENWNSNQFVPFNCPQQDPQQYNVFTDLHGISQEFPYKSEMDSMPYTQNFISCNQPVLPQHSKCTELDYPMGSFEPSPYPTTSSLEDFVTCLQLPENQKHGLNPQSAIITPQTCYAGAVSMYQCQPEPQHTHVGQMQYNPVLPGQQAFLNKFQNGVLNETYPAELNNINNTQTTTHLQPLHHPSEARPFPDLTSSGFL
ABCB6 inh MLPCN: inhibitors of human ABC transporter ABCB6; Q9NP58; K562-ABCB6 porphyrin accumulation, flow cytometry, 1 h; stronger effect = lower value; fluorescence ratio to DMSO, % at 10 µM; 360,000 tested, 0.19% active;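 active = fluorescence ratio to DMSO below 75%, the collection mean minus 3 SD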;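 note: signal is porphyrin accumulated inside mitochondria; 100% equals median channel fluorescence of DMSO control wells; lower ratio means ABCB6 inhibition with less porphyrin fluorescence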
FXN GAA850 act: increases GAA850 frataxin promoter reporter activity; HEK293 lucGAA850 FXN promoter luciferase reporter, 24 h; percent of 10 µM SAHA response; activation, % at 6 µM; 360,000 tested, 0.56% active; AID 540364;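 active = activation above the average of all compounds screened plus 3 SD, cutoff fixed separately per campaign, cut at about 7.5% in these data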;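 note: 0% = DMSO wells and 100% = 10 µM SAHA wells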
Numbers without * were called inactive. An excerpt weighted towards active compounds, which were near 3.3% of everything screened.

What do the screens show for `COc1ccc2c(c1)O[C@@H](c1cccc(C(F)(F)F)c1)[C@H](O)C2=O`?
STAT3 act: 97; AHR act: 27

What do the screens show for `O=C1Nc2ccc(Br)cc2C1=Nc1ccc(-c2nnc3n2CCCCC3)cc1`?
STAT3 act: 109; AHR act: 17

How did O=C(Oc1ccccc1N1C(=O)C2CC=CCC2C1=O)c1ccc(Br)cc1 (stereo not given) do in these assays?
STAT3 act: 101; AHR act: 27; ABCB6 inh MLPCN: 98; FXN GAA850 act: 1

What do the screens show for `Cc1cccc(NC(=S)NNc2cccc(Cl)c2)c1`?
AHR act: 53*; ABCB6 inh MLPCN: 96; FXN GAA850 act: -3

What do the screens show for `CCOc1ccccc1NC(=O)c1ccc([N+](=O)[O-])cc1`?
STAT3 act: 93; AHR act: 41

What do the screens show for `CC(=O)[C@@H]1[C@@H]2C(=O)N(C3CCCCC3)C(=O)[C@@H]2C2c3ccccc3C=CN21` (stereo not given in full)?
STAT3 act: 110; AHR act: 27

How did O=C1C2CCCN2C(=S)N1c1ccc(Cl)cc1 (stereo not given) do in these assays?
AHR act: 32; ABCB6 inh MLPCN: 93; FXN GAA850 act: 0

How did Cc1cc(C(=O)Nc2sc(C)c(C)c2C#N)c(C)o1 do in these assays?
STAT3 act: 93; AHR act: 76*; ABCB6 inh MLPCN: 98; FXN GAA850 act: 0

How did Nc1ccc(CNC(=O)OCC2c3ccccc3-c3ccccc32)cc1 do in these assays?
AHR act: 55*; ABCB6 inh MLPCN: 101; FXN GAA850 act: 2

How did COc1ccc(C(=O)Nc2ccc3[nH]ncc3c2)cc1OC do in these assays?
AHR act: 48*; ABCB6 inh MLPCN: 101; FXN GAA850 act: 5

What do the screens show for `Cc1cccnc1NC(=O)C(C)N1C(=O)c2ccccc2C1=O` (stereo not given)?
AHR act: 66*; ABCB6 inh MLPCN: 97; FXN GAA850 act: -1

What do the screens show for `Cc1cc(C(=O)OCC(=O)N2CCN(c3ccccc3)CC2)c2ccccc2n1`?
STAT3 act: 88; AHR act: 4; ABCB6 inh MLPCN: 94; FXN GAA850 act: 1

Results for O=C(Nc1cc(Cl)ccc1N1CCOCC1)c1cccnc1Cl ?
AHR act: 70*; ABCB6 inh MLPCN: 96; FXN GAA850 act: 0

Results for CN(Cc1ccon1)Cc1cn[nH]c1-c1ccc(-c2ccccc2)cc1 ?
STAT3 act: 100; AHR act: 52*; ABCB6 inh MLPCN: 97; FXN GAA850 act: 0

How did NCCCn1c(C(=O)c2cc(Cl)c(N)c(Cl)c2)c2ccc(C(F)(F)F)cc2[n+]1[O-] do in these assays?
AHR act: 57*; ABCB6 inh MLPCN: 98; FXN GAA850 act: -1

Results for COc1ccc(OC)c(CNC(=O)CCn2c(=O)c3cccn3c3ccc(F)cc32)c1 ?
AHR act: 2; ABCB6 inh MLPCN: 98; FXN GAA850 act: 3

How did COc1cc(C(=O)Nc2ccc3c(c2)OCO3)c([N+](=O)[O-])cc1OC do in these assays?
AHR act: 59*; ABCB6 inh MLPCN: 93; FXN GAA850 act: 2

What do the screens show for `COc1ccc(NC(=O)NNC(=O)c2ccc3ccccc3c2)cc1OC`?
AHR act: 0; ABCB6 inh MLPCN: 97; FXN GAA850 act: 1

How did COc1ccccc1CNC(=O)C1CCC(=O)N(CCCc2ccccc2)C1 (stereo not given) do in these assays?
AHR act: 0; ABCB6 inh MLPCN: 105; FXN GAA850 act: -2

How did O=C(Nc1ccc(Cl)cc1)C1=Cc2ccccc2OC1 do in these assays?
STAT3 act: 95; AHR act: 72*; ABCB6 inh MLPCN: 103; FXN GAA850 act: -2

How did Cn1nc(-c2ccccc2)c(C(=O)Nc2ccc(Cl)cc2)c1Cl do in these assays?
STAT3 act: 97; AHR act: 1; ABCB6 inh MLPCN: 99; FXN GAA850 act: 3

Results for O=c1[nH]c2ccccc2nc1-c1ccc(Cl)cc1 ?
AHR act: 76*; ABCB6 inh MLPCN: 101; FXN GAA850 act: 3

What do the screens show for `CN(C(=O)c1ccco1)c1nnc(C23CC4CC(CC(C4)C2)C3)s1`?
STAT3 act: 133*; AHR act: -1; ABCB6 inh MLPCN: 98; FXN GAA850 act: 3

What do the screens show for `Cc1ccc(S(=O)(=O)N2CCC(C(=O)N3CCC(C(=O)NCc4cccnc4)CC3)CC2)cc1`?
STAT3 act: 96; AHR act: -2; ABCB6 inh MLPCN: 94; FXN GAA850 act: 2

What do the screens show for `COc1cccc(/C=N/NC(N)=S)c1OCc1cccc(Cl)c1`?
STAT3 act: 102; AHR act: 60*; ABCB6 inh MLPCN: 90; FXN GAA850 act: 0

Results for O=C(Nc1ccc(Cl)c(-c2nc3ccccc3[nH]2)c1)c1cccnc1 ?
STAT3 act: 93; AHR act: 52*; ABCB6 inh MLPCN: 106; FXN GAA850 act: 0

What do the screens show for `COc1cc(NC(=O)c2nccnc2N)cc(C(=O)Nc2cccc(C(F)(F)F)c2)c1`?
AHR act: 25; ABCB6 inh MLPCN: 95; FXN GAA850 act: -1

Results for CC(=O)Nc1ccc2nc(NC(=O)c3ccc([N+](=O)[O-])o3)sc2c1 ?
AHR act: 58*; ABCB6 inh MLPCN: 88; FXN GAA850 act: 2

Results for CN(Cc1ccccc1)C(=O)c1ccc2nc([C@@H]3O[C@H](CO)[C@H](O)[C@H](O)[C@H]3O)[nH]c2c1 ?
ABCB6 inh MLPCN: 89; FXN GAA850 act: 0

How did Nc1ccc(C#Cc2c(-c3ccsc3)oc3ccc(N4CCOCC4)cc23)cc1 do in these assays?
AHR act: 70*; ABCB6 inh MLPCN: 98; FXN GAA850 act: 6

Results for O=C(Nc1ccccc1)c1ccc2snnc2c1 ?
STAT3 act: 84; AHR act: 63*; ABCB6 inh MLPCN: 100; FXN GAA850 act: 1

What do the screens show for `O=C(N/N=C/c1ccc(Br)s1)c1c[nH]c2ccccc12`?
STAT3 act: 114; AHR act: 146*; ABCB6 inh MLPCN: 99; FXN GAA850 act: 4

Results for O=c1cc(-c2ccc(C(F)(F)F)cc2)oc2ccccc12 ?
AHR act: 5; ABCB6 inh MLPCN: 100; FXN GAA850 act: 1

What do the screens show for `CNc1oc(-c2ccc(Cl)cc2)nc1P(=O)(c1ccccc1)c1ccccc1`?
STAT3 act: 106; AHR act: -2; ABCB6 inh MLPCN: 100; FXN GAA850 act: 5

Results for Cc1c(NC(=O)Cc2noc3ccccc23)cccc1[N+](=O)[O-] ?
STAT3 act: 93; AHR act: -4; ABCB6 inh MLPCN: 92; FXN GAA850 act: 0

What do the screens show for `N#C/C(=C\c1c[nH]c2ccccc12)C(=O)NC1CCCC1`?
AHR act: 64*; ABCB6 inh MLPCN: 102; FXN GAA850 act: 4

Results for CC(C)Cn1c(-c2ccc(Br)cc2)c[nH]c1=S ?
STAT3 act: 96; AHR act: 7; ABCB6 inh MLPCN: 94; FXN GAA850 act: 2

Results for Cc1ccc2c(c1)c1c3n2CCN(C=O)C3CCC1 (stereo not given) ?
AHR act: 53*; ABCB6 inh MLPCN: 102; FXN GAA850 act: 1

Compound activity as filed in PubChem.
